Test results from the RNAGym collection of RNA variant scans (doi:10.1126/science.aae0568).
Fewer inactive variants are shown than the library holds.

B1: tRNA (parent)
chain: GUUCCGUUGGCGUAAUGGUAACGCGUCUCCCUCCUAAGGAGAAGACUGCGGGUUCGAGUCCCGUACGGAACG

Variants of: B1
Experiment: yeast fitness relative to wild type (ratio to wild type); higher = fitter; tRNA-Arg(CCU), competitive growth, 37 C, YPD
Method in brief: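 Genotype frequency changes were the basis for Darwinian fitness relative to wild type. The frequencies came from 100-nucleotide paired-end sequencing of gene amplicons from the start population and each end population of pooled yeast strains with tRNA-Arg(CCU) gene variants at the native locus. Competition ran in YPD at 37°C for 24 hours in six replicates, genotypes needed ≥ 100 starting reads, and estimates < 0.5 were set to 0.5.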

U19A C29G C46A G68C and U19A C22G C34U A42G A43G G51A A70U cannot be ordered by yeast fitness: no more than 0.5 for the first, no more than 0.5 for the second.

First: U19C C29U
Second: U19C C29G
The yeast fitness of the first is higher: 0.948 for the first, 0.578 for the second.

First: G18C C29G A36C G44C G50A
Second: U19C C24A G58A
The yeast fitness of the first is higher: 0.526 for the first, no more than 0.5 for the second.

Compared with U19C A43G G44C A45C C66U, U19A U35A A37G A43U A45C is lower in yeast fitness: 0.589 for the first, no more than 0.5 for the second.

Compared with G18C U26G C55G, U19C A21G U26G is higher in yeast fitness: no more than 0.5 for the first, 1.01 for the second.

Going from U19A C27A A45C to G18C C29G A45G C66U, the yeast fitness rises from 0.557 to 0.613.

U19C A45C C61A and G18C C22A C29U A45C cannot be ordered by yeast fitness: no more than 0.5 for the first, no more than 0.5 for the second.

Compared with G18C A21G G56A, U19C A20G G67A A69U is lower in yeast fitness: 0.575 for the first, no more than 0.5 for the second.

Going from U19C A37U C66G to U19A U26A C29A C46G U54A, the yeast fitness rises from no more than 0.5 to 0.603.

Compared with G18C G58A, G18C G58C is lower in yeast fitness: 0.701 for the first, 0.635 for the second.

U19C A36C U47A G48C U54G A65C and G18C G23A G25A C49U C60G cannot be ordered by yeast fitness: no more than 0.5 for the first, no more than 0.5 for the second.

Going from G18C A57G to U19C C30G U59C A69U, the yeast fitness falls from 0.715 to no more than 0.5.

Going from U19A G44A A69C to U19A C24A C31G C62U G68C, the yeast fitness falls from 0.685 to 0.535.

First: U19A A21G C27U C33U G67C
Second: G18A U59G
The yeast fitness of the first is lower: no more than 0.5 for the first, 0.776 for the second.

G18C C33G A36C C46A and G18C C22G C31U U59A G63A cannot be ordered by yeast fitness: no more than 0.5 for the first, no more than 0.5 for the second.

Going from U19C C29G U54A A65C to G18C A69U, the yeast fitness rises from no more than 0.5 to 0.695.

First: G18C C22U C34G
Second: U19C A20C
The yeast fitness of the first is lower: 0.688 for the first, 0.805 for the second.

First: U19C A45G C62U
Second: G18C A45C A65C
The yeast fitness of the first is higher: 0.953 for the first, 0.598 for the second.

First: U19C C31A G50U C62G G63A
Second: U19A G48A A69U
The yeast fitness of the first is lower: no more than 0.5 for the first, 0.966 for the second.

Compared with U19A C27U A43U C55U, U19C C30U G51C is higher in yeast fitness: no more than 0.5 for the first, 0.693 for the second.

Going from U19A U59G to U19A U59A, the yeast fitness rises from 0.793 to 0.845.

G18A U53A U54G and U19C C27U C29G C34A A42C G58A A65G cannot be ordered by yeast fitness: no more than 0.5 for the first, no more than 0.5 for the second.

Compared with G18C C27U C61A, U19A C31G A65U is higher in yeast fitness: no more than 0.5 for the first, 0.582 for the second.

Going from U19C A42U to G18C U35G G41C G56A A65G C66U, the yeast fitness falls from 1.12 to no more than 0.5.

Compared with G18C A45U, U19A C27U G44A is higher in yeast fitness: 0.549 for the first, 0.781 for the second.

G18C C27U C55G A65G G68C and U19C A20G A37G cannot be ordered by yeast fitness: no more than 0.5 for the first, no more than 0.5 for the second.

G18C G23A G25C A37G A43C C55G G63A G68A and G18C G38A A43U A45G A57G U59C cannot be ordered by yeast fitness: no more than 0.5 for the first, no more than 0.5 for the second.

Going from U19C C27A to U19C C30U C55G G58C, the yeast fitness falls from 0.987 to 0.533.

First: U19A A40G C60U U64C
Second: U19C A36C G41C
The yeast fitness of the first is higher: 0.705 for the first, no more than 0.5 for the second.

Going from U19A A40G to G18C C22A C29U A45C A69U, the yeast fitness falls from 0.75 to no more than 0.5.

U19C C27A C30U G56C and U19A U32A A36G cannot be ordered by yeast fitness: no more than 0.5 for the first, no more than 0.5 for the second.

Compared with U19C C24U C31G U35A C61A A69C, G18C A40C C49G G63A is higher in yeast fitness: no more than 0.5 for the first, 0.553 for the second.

U19C C29A A37G and U19A G25C C33A A37G G44A cannot be ordered by yeast fitness: no more than 0.5 for the first, no more than 0.5 for the second.

G18C U53C C61U and G18C G51A A69G cannot be ordered by yeast fitness: no more than 0.5 for the first, no more than 0.5 for the second.

First: U19A C31U
Second: U19A C31G G38C A40C G56A
The yeast fitness of the first is higher: 0.954 for the first, 0.569 for the second.

Compared with U19C A21C, U19C A21U is lower in yeast fitness: 1.12 for the first, 0.846 for the second.

Compared with G18C C31A A43G G58C A65G, U19C C31A G41C is higher in yeast fitness: no more than 0.5 for the first, 0.577 for the second.

G18C U28A A42U and G18C C29U A43G C49A cannot be ordered by yeast fitness: no more than 0.5 for the first, no more than 0.5 for the second.

G18C A57U C61U and G18C C24G A36C G38C G58C cannot be ordered by yeast fitness: no more than 0.5 for the first, no more than 0.5 for the second.

Compared with U19C C31U C33G G41A C49G U54C, U19A C22G C30G A42G C46G is higher in yeast fitness: no more than 0.5 for the first, 0.741 for the second.

Compared with U19C A37G C49U A69C, G18C C24G C34U C49A U64C G67A is lower in yeast fitness: 0.51 for the first, no more than 0.5 for the second.

First: U19C A20C A43G C46A C55U A57U C61U
Second: U19C C34A G50C G56A
The yeast fitness of the first is higher: 0.592 for the first, 0.55 for the second.

Compared with G18C G48A U53G, U19A G50A is higher in yeast fitness: no more than 0.5 for the first, 0.795 for the second.

First: U19C C29G U32G C61U C66A
Second: U19A A43C A69U
The yeast fitness of the first is lower: no more than 0.5 for the first, 0.56 for the second.

Compared with G18U C31U G63A, U19A U28A C60G is lower in yeast fitness: 0.527 for the first, no more than 0.5 for the second.

Compared with U19C C30G, U19A G39C A69U is lower in yeast fitness: 0.645 for the first, 0.574 for the second.

U19A G23C C30A A36G C60U and G18C C29G A36C G44C G50A C66A cannot be ordered by yeast fitness: no more than 0.5 for the first, no more than 0.5 for the second.

First: G18C A40G A42G C66G
Second: U19C A65U
The yeast fitness of the first is lower: no more than 0.5 for the first, 1.07 for the second.

First: U19A A40C C55A C66A
Second: U19A C29G G48A C61A
The yeast fitness of the first is lower: no more than 0.5 for the first, 0.683 for the second.

Going from G18A U19A C61U to U19C C22G A65U, the yeast fitness falls from 0.61 to 0.547.

Going from U19A A20C A21G C30G C55G to G18C G23A C61A, the yeast fitness falls from 0.573 to no more than 0.5.

Going from G18C G23A C61U to U19A C27U, the yeast fitness rises from no more than 0.5 to 1.02.

First: G18C C30U A45U
Second: U19A C27U A45U C62A
The yeast fitness of the first is higher: 0.549 for the first, no more than 0.5 for the second.

Going from U19A A36U to U19A C30G A36G C61G, the yeast fitness falls from 0.653 to no more than 0.5.

Compared with U19C A37C C62A U64C, U19A U47A C61A is higher in yeast fitness: no more than 0.5 for the first, 0.549 for the second.

Going from U19A A36U G50U C61U to U19A C24G C33G C34G, the yeast fitness rises from no more than 0.5 to 0.528.

Compared with U19A G38C C60A, G18C G48A C66U is higher in yeast fitness: no more than 0.5 for the first, 0.545 for the second.

U19A C24U G38A U54C and G18C G52A A57U A65C cannot be ordered by yeast fitness: no more than 0.5 for the first, no more than 0.5 for the second.

Compared with U19A A37U A43G A57G, U19A C62U is higher in yeast fitness: 0.594 for the first, 0.931 for the second.

Compared with U19A C24A, U19A C24G is higher in yeast fitness: 0.598 for the first, 0.633 for the second.

Going from U19A C24U to U19A C24U C29A U54A, the yeast fitness falls from 1.03 to no more than 0.5.

G18A U19C C27G C61A U64G C66U and U19A C30G A36G A57U A65U cannot be ordered by yeast fitness: no more than 0.5 for the first, no more than 0.5 for the second.

G18C A20G C30A and U19A C30U G38C U53G cannot be ordered by yeast fitness: no more than 0.5 for the first, no more than 0.5 for the second.

Compared with G18C C27U G68C, U19A A70C is higher in yeast fitness: 0.548 for the first, 1.03 for the second.

Going from U19A A70U to G18C A20U U53C A69U, the yeast fitness falls from 1.03 to no more than 0.5.

Compared with G18C C49U G56C G58A, G18C A40G is higher in yeast fitness: no more than 0.5 for the first, 0.64 for the second.

First: G18C C24U C29G C30G
Second: U19C C31A
The yeast fitness of the first is lower: 0.593 for the first, 0.768 for the second.

Going from U19A C66A to U19A C66U, the yeast fitness rises from 0.607 to 0.996.

Compared with U19A C66G, U19A C22G A45U C49U U64A is lower in yeast fitness: 0.686 for the first, no more than 0.5 for the second.

Compared with G18U A45U U59C, G18C A70C is higher in yeast fitness: 0.542 for the first, 0.687 for the second.

U19C C33A C34G and G18C C49G C61G cannot be ordered by yeast fitness: no more than 0.5 for the first, no more than 0.5 for the second.

Going from U19C C30A U47C to U19C A20C C33U A69C, the yeast fitness falls from 0.693 to no more than 0.5.

Going from U19A C30G to U19A U26C C30A A43C, the yeast fitness falls from 0.671 to no more than 0.5.

G18C C24A A57C C66U A69C and G18C C34G G58C cannot be ordered by yeast fitness: no more than 0.5 for the first, no more than 0.5 for the second.

U19A C34G A43C C49U and G18C G23A G25C A37G A65G cannot be ordered by yeast fitness: no more than 0.5 for the first, no more than 0.5 for the second.

U19A A21G C27U C33U and U19A C60G A69U cannot be ordered by yeast fitness: no more than 0.5 for the first, no more than 0.5 for the second.

Going from G18C U19C to U19A C22G G23C C30G C34A C55U, the yeast fitness falls from 0.587 to no more than 0.5.

First: G18C G23C G39A
Second: U19C C34A
The yeast fitness of the first is lower: no more than 0.5 for the first, 0.76 for the second.

Going from U19C A21U A69U to U19A C29G U54C G58A, the yeast fitness falls from 0.691 to no more than 0.5.

Going from U19A A42G U47C to G18C U26A U53C, the yeast fitness rises from no more than 0.5 to 0.549.

Going from G18C C22U G56C to U19A A36G U59A, the yeast fitness falls from 0.542 to no more than 0.5.

U19A G25A A37U A42G C55U and U19A G25C C33A A37G C55U cannot be ordered by yeast fitness: no more than 0.5 for the first, no more than 0.5 for the second.

G18A U26A C27U C49U G58A and G18C G23A G25C A37G A43C cannot be ordered by yeast fitness: no more than 0.5 for the first, no more than 0.5 for the second.

U19C C24U U64A showed a yeast fitness of 0.73.
